For experiment [1], the system named is Escherichia coli. In words: Antibacterial activity against Escherichia coli ATCC 25922 incubated for 18 hrs by dilution antimicrobial susceptibility test. Type of experiment: functional. In outline:
(§1)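 Dilution susceptibility test for aerobic bacteria. Compounds in DMSO, serially diluted to 10 concentrations (0.5–256 μg/mL), tested in triplicate. Positive controls were vancomycin for MRSA ATCC 33591 and gentamicin for E. coli ATCC 25922. Each plate carried six untreated media controls. Incubation was 35 °C for 18 h. MIC was read as the lowest concentration with no visible bacterial growth.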

Experiment [2] concerns Staphylococcus aureus. The experiment in a line: Antibacterial activity against methicillin-resistant Staphylococcus aureus ATCC 33591 incubated for 18 hrs by dilution antimicrobial susceptibility test. The following applies: ATCC 33591, 18 h.
The test system of experiment [3] is Staphylococcus aureus. The experiment in a line: Antibacterial activity against methicillin-resistant Staphylococcus aureus ATCC 33591 at 256 ug/ml incubated for 18 hrs by dilution antimicrobial susceptibility test.
Experiment [4] concerns Escherichia coli. In words: Antibacterial activity against Escherichia coli ATCC 25922 at 256 ug/ml incubated for 18 hrs by dilution antimicrobial susceptibility test. Type of experiment: functional, organism-based. Put shortly: as §1

Converted amounts (≈) assume the structure as drawn. The source made the active and inactive calls.

Usually MIC stands for the smallest concentration in the dilution series that meets the test's criterion for growth inhibition. High values mean weaker potency, low ones greater potency. For the compound GENTAMICIN, inhibition of growth against Escherichia coli [1] (MIC) required 4 µg/mL.
In the case of `C[C@@H]1O[C@@H](O)C[C@@](C)(N)[C@H]1O[C@H]1CC[C@H](OC(=O)c2cc(Cl)c[nH]2)[C@@H](C)O1`, the MIC came out at 32 µg/mL (≈ 79.4 µM) against Staphylococcus aureus [2] and 64 µg/mL (≈ 159 µM) against Escherichia coli [1] (ATCC 25922, 18 h).
On to `C[C@@H]1O[C@H](O[C@H]2CC[C@H](O)O[C@@H]2C)C[C@@](C)(N)[C@H]1O[C@H]1CC[C@H](OC(=O)c2cc(Cl)c[nH]2)[C@@H](C)O1`, for which the outcome in the experiment with Staphylococcus aureus [3] and in the experiment with Escherichia coli [4] was inactive.
Consider `C[C@@H]1O[C@H](O)C[C@@](C)(NC(=O)CCC(=O)O)[C@H]1O[C@@H]1C[C@@](C)(N)[C@@H](O[C@H]2CC[C@H](OC(=O)c3cc(Cl)c[nH]3)[C@@H](C)O2)[C@H](C)O1`, for which the result in the experiment on Staphylococcus aureus [3] and in the experiment on Escherichia coli [4] was inactive.
`CN[C@H](CC(C)C)C(=O)N[C@H]1C(=O)N[C@@H](CC(N)=O)C(=O)N[C@H]2C(=O)N[C@H]3C(=O)N[C@H](C(=O)N[C@H](C(=O)O)c4cc(O)cc(O)c4-c4cc3ccc4O)[C@H](O)c3ccc(c(Cl)c3)Oc3cc2cc(c3O[C@@H]2O[C@H](CO)[C@@H](O)[C@H](O)[C@H]2O[C@H]2C[C@](C)(N)[C@H](O)[C@H](C)O2)Oc2ccc(cc2Cl)[C@H]1O` [VANCOMYCIN] registered an MIC against Staphylococcus aureus [2] of 0.25 µg/mL (≈ 0.173 µM).
Regarding `C[C@@H]1O[C@@H](O)C[C@@](C)(N)[C@H]1O[C@H]1CC[C@H](OC(=O)c2cc(Br)c[nH]2)[C@@H](C)O1`, the minimum inhibitory concentration (MIC) stood at 32 µg/mL (≈ 71.5 µM) with Staphylococcus aureus [2] and 64 µg/mL (≈ 143 µM) in the experiment with Escherichia coli [1] (ATCC 25922, 18 h).
On to `C[C@@H]1O[C@@H](O)C[C@@](C)(N)[C@H]1O[C@H]1CC[C@H](OC(=O)c2ccc[nH]2)[C@@H](C)O1`, for which the result with Staphylococcus aureus [3] and with Escherichia coli [4] was inactive.

(Values after ChEMBL document CHEMBL4414668, “Phallusialides A-E, Pyrrole-Derived Alkaloids Discovered from a Marine-Derived Micromonospora sp. Bacterium Using MS-Based Metabolomics Approaches” (2019).)
